Calls of active or inactive are those of the source. No cut-off for these calls is given here.
Assays:
HCT-15 = assay: Cytotoxicity against human HCT-15 cells after 5 days by MTT assay; format: functional, cell-based
Summary of the method: (§1)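 Cells grown in RPMI 1640 with 10% heat-inactivated FCS, 100 IU/mL penicillin and 100 µg/mL streptomycin. 1000 cells seeded per well; test samples added in fresh medium 24 h later, then 5 days at 37 °C. MTT (2 mg/mL solution) added for 4 h; cells dissolved in DMSO for 10 min; A540 read. Untreated cells taken as 100% survival; IC50 from viability-concentration plots; etoposide positive control.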

PC-3 = assay: Cytotoxicity against human PC-3 cells after 5 days by MTT assay; format: functional, cell-based; summary of the method: as §1
MDA-MB-231 = assay: Cytotoxicity against human MDA-MB-231 cells after 5 days by MTT assay; format: functional, cell-based
Summary of the method: as §1, with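 “FCS, penicillin/streptomycin” for “FCS, 100 IU/mL penicillin”, “and 5” for “and 100”, “µg/mL insulin.” for “µg/mL streptomycin.”, “min; absorbance read at 540 nm.” for “min; A540 read.”, “cells set” for “cells taken”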

T47D = assay: Cytotoxicity against human T47D cells after 5 days by MTT assay; format: functional, cell-based
Summary of the method: as §1, with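 “FCS, penicillin/streptomycin” for “FCS, 100 IU/mL penicillin”, “and 5” for “and 100”, “µg/mL insulin.” for “µg/mL streptomycin.”, “min; absorbance read at 540 nm.” for “min; A540 read.”, “cells set” for “cells taken”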

Pyricularia = assay: Morphological deformation in Pyricularia oryzae mycelia; format: functional
Summary of the method: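 Mycelia germinated from P. oryzae conidia were scored for morphological deformation. The endpoint was the minimum morphological deformation concentration (MMDC), the lowest concentration that produced deformation. Griseofulvin and fusarelin A served as positive controls.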

HT-29 = assay: Cytotoxicity against human HT-29 cells after 5 days by MTT assay; format: functional, cell-based; summary of the method: as §1
LNCaP = assay: Cytotoxicity against human LNCaP cells after 5 days by MTT assay; format: functional, cell-based; summary of the method: as §1

Row | SMILES | Activity (HCT-15) | Activity (PC-3) | Activity (MDA-MB-231) | Activity (T47D) | Activity (Pyricularia) [µM] | Activity (HT-29) | Activity (LNCaP)
1 | CC(=O)C1=CC[C@H]2[C@@H]3CC=C4C[C@@H](O[C@@H]5O[C@H](CO)[C@@H](O[C@@H]6O[C@@H](C)[C@H](O)[C@@H](O)[C@H]6O)[C@H](O)[C@H]5O[C@@H]5O[C@@H](C)[C@H](O)[C@@H](O)[C@H]5O)CC[C@]4(C)[C@H]3CC[C@]12C | inactive | inactive | inactive | inactive | 236 | inactive | inactive
2 | CC(=O)[C@H]1[C@@H](OC(=O)CCC(C)CO[C@@H]2O[C@H](CO)[C@@H](O)[C@H](O)[C@H]2O)C[C@H]2[C@@H]3CC=C4C[C@@H](O[C@@H]5O[C@H](CO)[C@@H](O[C@@H]6O[C@@H](C)[C@H](O)[C@@H](O)[C@H]6O)[C@H](O)[C@H]5O[C@@H]5O[C@@H](C)[C@H](O)[C@@H](O)[C@H]5O)CC[C@]4(C)[C@H]3CC[C@@]21C (some centres undefined) [HYPOGLAUCIN G] | inactive | inactive | inactive | inactive | 135 | inactive | inactive

Source: ChEMBL document CHEMBL1158019, “A new pregnane glycoside from Dioscorea collettii var. hypoglauca” (1999)
